Compounds with a hit are over-represented: about 2.5% of the library has one in this group of screens.
TRPC4 PAM – positive allosteric modulators of TRPC4, primary screen, cell-based, mouse TRPC4beta, HEK293 mu-opioid, Fluo-4 calcium | hit rate 0.42% among 310,000 | B-score at 10 µM | Short transient receptor potential channel 4 (Mus musculus), Q9QUQ5 | AID 2227, 2009 | DAMGO EC20, Fluo-4 Ca2+ flux; active compounds read high;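 active means B-score of calcium response area above 5 SD of library B-scores, with initial fluorescence ratio within 5 SD of library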;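 further: B-score of integrated fluorescence ratio over time as area under calcium response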
Target sequence (Q9QUQ5 whole entry, looked up): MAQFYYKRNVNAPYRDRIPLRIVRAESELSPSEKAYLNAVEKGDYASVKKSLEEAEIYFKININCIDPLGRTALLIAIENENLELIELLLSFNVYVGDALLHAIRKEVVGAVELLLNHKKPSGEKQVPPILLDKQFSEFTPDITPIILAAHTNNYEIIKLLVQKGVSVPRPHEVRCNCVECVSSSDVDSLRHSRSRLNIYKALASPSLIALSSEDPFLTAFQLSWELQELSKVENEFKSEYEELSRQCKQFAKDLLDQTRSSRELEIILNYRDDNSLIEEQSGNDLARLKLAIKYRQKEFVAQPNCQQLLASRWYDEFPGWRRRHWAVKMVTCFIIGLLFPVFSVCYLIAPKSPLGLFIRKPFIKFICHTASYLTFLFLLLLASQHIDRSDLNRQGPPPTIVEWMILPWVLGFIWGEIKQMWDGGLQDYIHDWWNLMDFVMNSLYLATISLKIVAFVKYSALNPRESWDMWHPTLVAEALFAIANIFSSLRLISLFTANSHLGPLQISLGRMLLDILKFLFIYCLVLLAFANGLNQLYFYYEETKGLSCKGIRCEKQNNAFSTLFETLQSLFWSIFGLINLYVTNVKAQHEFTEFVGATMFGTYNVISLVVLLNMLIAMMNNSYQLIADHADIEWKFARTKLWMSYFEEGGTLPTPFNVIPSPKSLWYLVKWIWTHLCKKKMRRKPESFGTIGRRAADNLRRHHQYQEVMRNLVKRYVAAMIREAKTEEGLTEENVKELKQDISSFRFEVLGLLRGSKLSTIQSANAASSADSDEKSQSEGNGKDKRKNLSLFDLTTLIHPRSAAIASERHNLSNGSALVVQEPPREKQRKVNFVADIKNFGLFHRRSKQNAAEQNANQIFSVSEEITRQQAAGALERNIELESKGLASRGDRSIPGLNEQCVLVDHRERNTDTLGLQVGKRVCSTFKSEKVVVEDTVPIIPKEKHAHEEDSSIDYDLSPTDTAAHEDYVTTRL
TRPC4 block – inhibitors of mouse TRPC4 channel, primary screen, Fluo4 calcium, HEK293 TRPC4beta/mu-opioid cells; B-score at 10 µM; AID 2247, 2010; DAMGO-evoked Fluo4 calcium flux; active compounds read low; Short transient receptor potential channel 4 (Mus musculus), Q9QUQ5; hit rate 0.39% among 300,000;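 active means B-score over 3 SD under the library average, no early fluorescence shift, positive overall ratio signal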
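Material: HEK293 cells with stable TRPC4beta plus mu-opioid receptor expression; probe or stimulus: DAMGO in two steps, submaximal then maximal; technique: Fluo4 calcium fluorescence by kinetic imaging, 5 s 1 Hz baseline; measure: integrated fluorescence ratio relative to baseline, converted to per-well B score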
TRPC6 act – mouse TRPC6 channel activators, primary screen, cell-based, HEK293, membrane potential dye; Short transient receptor potential channel 6 (Mus musculus), Q61143; HEK293-TRPC6 membrane potential dye fluorescence; active compounds read high; B-score at 10 µM; hit rate 0.13% among 310,000;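 active means B-score of the integrated fluorescence ratio above library mean plus 3 SD, and starting fluorescence ratio within library mean plus 5 SD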;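 further: higher score means more depolarization so channel activation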
TRPC4 act – activators of mouse TRPC4 channel, primary screen, Fluo4 calcium, HEK293 TRPC4beta/mu-opioid cells; hit rate 0.49% among 310,000; Fluo4 calcium fluorescence; active compounds read high; B-score at 10 µM; Short transient receptor potential channel 4 (Mus musculus), Q9QUQ5;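 active means B-score above 5 SD of library B-scores, and initial fluorescence ratio not above library mean plus 5 SD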;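 further: positive B-score marks a calcium rise read as TRPC4 activation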
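system = HEK293 cells stably co-expressing mouse TRPC4beta and mu-opioid receptor | schedule = Fluo4 dye loading 45 min at room temperature, 110 s recording | measure = B-scored integrated calcium fluorescence ratio | signal = Fluo4 calcium-sensitive dye fluorescence, kinetic, 1 Hz baseline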
Platelet DG rel – inhibitors of platelet dense granule secretion, primary screen, cell-based, MLPCN, human platelets; human platelet-rich plasma, SFLLRN dense granule ATP release, luminescence; inhibition, %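 (compounds screened at 7.5 µM in platelet-rich plasma)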; hit rate 0.22% among 300,000;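 active means mean replicate score, as percent of positive control, at or above 50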
TRPC6 inh – mouse TRPC6 channel inhibitors, primary screen, cell-based, HEK293, membrane potential dye; ACh-evoked depolarization; active compounds read low; B-score at 10 µM; hit rate 1.1% among 310,000; AID 2553, 2010;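 active means B-score under library mean minus 3 SD, initial fluorescence not abnormally high, positive integrated signal ratio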;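 further: B-score derived from integrated fluorescence ratio over the kinetic read; more negative B-score means stronger inhibition of depolarization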
TRPC4 spec 2 – second check of whether TRPC6 inhibitors also affect mouse TRPC4; shares compounds with TRPC6 inh; HEK293 TRPC4/MOR, membrane potential dye fluorescence; channel activated by saturating DAMGO dose; inhibition, % at 10 µM; hit rate 42% among 920; AID 2776;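 active means compounds whose fluorescence signal differed from control wells by over 3 SD, either direction, in both duplicate plates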
TRPC4 spec – mouse TRPC4 modulation by TRPC6 hits, confirmation, selectivity assay for TRPC6 inhibitor project, cell-based, HEK293 TRPC4/mu-opioid, membrane potential dye; shares compounds with TRPC6 inh; membrane potential fluorescence; activity change, negative = inhibition, % at 10 µM; hit rate 61% among 920; AID 2777, 2010;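 active means rise or fall in signal beyond 3 SD of buffer-only wells in both replicate plates, either sign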;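 further: integrated kinetic ratio of fluorescence range over baseline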
HEK293 MPD ctr 2-1 – nonspecific membrane potential effects, parental HEK293, confirmation, counter-screen for TRPC6 inhibitor project, cell-based, second counter screen; AID 2779, 2010; signal change vs control, % at 10 µM; parental HEK293 membrane potential dye fluorescence; maximal acetylcholine challenge after compound addition; hit rate 31% among 920; shares compounds with TRPC6 inh;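 active means membrane potential signal moving either way by over 3 SD of the maximum-effect control, in both duplicate plates, meaning non-specific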
HEK293 MPD ctr-1 – membrane potential modulation in parental HEK293, confirmation, counter-screen for TRPC6 inhibitor project, cell-based | shares compounds with TRPC6 inh | parental HEK293 membrane potential dye fluorescence | hit rate 60% among 920 | membrane potential signal change, % at 10 µM | AID 2780, 2010;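 active means membrane potential signal shifting up or down by more than 3 SD of buffer-only wells, on both duplicate plates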
HEK293 MPD ctr-2 – parental HEK293 membrane potential modulation, confirmation, counter-screen for TRPC6 modulator project, cell-based; shares compounds with TRPC6 inh; membrane potential dye fluorescence; membrane potential signal change, % at 10 µM; hit rate 51% among 2,400; AID 488924, 2010;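 active means membrane potential signal moves up or down beyond 5 SD from buffer-only wells, on both duplicate plates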
HEK293 MPD ctr 2-2 – second check of TRPC6 modulator effects in parental HEK293 cells; hit rate 14% among 2,400; membrane potential dye fluorescence; after compound, maximal acetylcholine stimulation; inhibition, % at 10 µM; shares compounds with TRPC6 inh;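 active means membrane potential signal drops by more than 5 SD from the mean control signal, in both duplicate plates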;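 further: plate controls were acetylcholine ECmax control wells for no effect and buffer only wells for full effect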
TRPC4 ctr mod – TRPC4 modulation by TRPC6 hit compounds, confirmation, selectivity assay for TRPC6 modulator project, cell-based, HEK293 TRPC4/mu-opioid, membrane potential dye, mouse; shares compounds with TRPC6 inh; membrane potential fluorescence; percent change from control (negative = decrease, positive = increase), % at 10 µM; hit rate 69% among 2,400; AID 488927, 2010;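 active means membrane potential signal moved up or down beyond 5 SD of buffer control wells, in both duplicate plates, actives on both sides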;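 further: plate controls were assay buffer wells for no effect and DAMGO maximal-effect wells for full effect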
TRPC4 ctr inh 2 – second selectivity test of TRPC6 modulators against mouse TRPC4; shares compounds with TRPC6 inh; HEK293 TRPC4/mu-opioid, membrane potential dye fluorescence; stimulated with maximal-effect DAMGO; inhibition, % at 10 µM; hit rate 55% among 2,400; AID 488928;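 active means drop in membrane potential signal beyond 5 SD of the control wells in both duplicate plates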;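 further: TRPC4 counter screen for TRPC6 hits run under conditions tuned for TRPC6 not TRPC4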
TRPC6 block conf – mouse TRPC6 channel inhibitors, confirmation, HEK293 cells, membrane potential dye, duplicate | shares compounds with TRPC6 inh | ACh-evoked depolarization | inhibition, % at 10 µM | hit rate 43% among 3,300;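 active means fluorescence ratio falls more than 5 SD below the full-stimulation control mean, in both duplicate runs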;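 further: integrated fluorescence ratio of peak minus minimum over baseline after agonist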
TRPC6 act confirm – mouse TRPC6 channel activators, confirmation, HEK293 cells, membrane potential dye, duplicate; shares compounds with TRPC6 inh; HEK293-TRPC6 membrane potential dye fluorescence, FDSS; activation, % at 10 µM; hit rate 11% among 2,800;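 active means ratio signal rise beyond 5 SD above unstimulated control wells' mean, seen in both duplicate runs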;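 further: plate controls were buffer EC0 wells for no effect and acetylcholine ECmax response for full effect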
* hit, by the source's call; i = inactive; · = no result given.

SMILES	TRPC4 PAM	TRPC4 block	TRPC6 act	TRPC4 act	Platelet DG rel	TRPC6 inh	HEK293 MPD ctr-2	HEK293 MPD ctr 2-2	TRPC4 ctr mod	TRPC4 ctr inh 2	TRPC6 block conf	TRPC6 act confirm	others
O=C(CCC(=O)N(c1ccc(F)cc1)C(C(=O)NC1CCCC1)c1ccncc1)Nc1cccnc1 (stereo unspecified)	i	i	i	i	4.4	i	·	·	·	·	·	·
O=C(NCc1ccccc1)c1noc2c1CCCCC2	i	i	i	i	7.7	i	·	·	·	·	·	·
CCC(C)Nc1nc(-c2ccccn2)nc2ccccc12 (stereo unspecified)	i	i	i	i	0.4	-5.18*	-273.5%*	i	-40.0%*	53.0%*	i	i
COc1ccc(NC(=O)C2CCCN(S(=O)(=O)c3ccc4c(c3)CCCN4C(C)=O)C2)cc1Cl (stereo unspecified)	i	i	i	i	-1.9	i	·	·	·	·	·	·
CN(/N=C/c1ccc(N(C)C)cc1)C1=NS(=O)(=O)c2ccccc21	i	i	i	i	0.1	i	·	·	·	·	·	·
CN(C)c1ccc(/C=N/n2c(C3CCCCC3)n[nH]c2=S)cc1	i	i	i	i	-6.1	i	·	·	·	·	·	·
CC(OC(=O)c1cccc(S(=O)(=O)N2CCCC2)c1)C(=O)NC1CCCCC1C (stereo unspecified)	i	i	i	i	4.7	i	·	·	·	·	·	·
CCOC(=O)c1sc(=S)n(-c2ccc(OC)cc2)c1C	i	i	i	i	-17.5	-6.27*	i	i	10.0%*	i	51.5%*	·
CN1CCC(NCCC(c2ccc(F)cc2)c2ccc(Cl)cc2)CC1 (stereo unspecified)	i	i	i	i	-1.3	-5.4*	104.0%*	i	17.5%*	56.5%*	i	·
Cc1c(NC(=O)/C(C#N)=C/c2ccccc2)c(=O)n(-c2ccccc2)n1C	i	i	i	i	-0.3	i	·	·	·	·	·	·
CC(C)(C)C(=O)NC1CCN(CC(=O)Nc2ccc3c(c2)OCO3)CC1	i	i	i	i	2.6	i	·	·	·	·	·	·
CCCn1c2ccccc2c2cnn(CC(=O)N3CCN(C4CCCCC4)CC3)c(=O)c21	i	i	14.7*	i	1.6	i	317.5%*	i	56.0%*	i	i	106.5%*
CC12CCC(=O)N1C(C(=O)Nc1cc(C(F)(F)F)ccc1N1CCOCC1)CS2 (stereo unspecified)	i	i	i	i	-1.8	-5.48*	i	i	i	i	i	i
O=C(NC(=S)NC1C2CC3CC(C2)CC1C3)C12CC3CC(CC(C3)C1)C2 (stereo unspecified)	i	i	i	i	-4.6	-8.01*	·	·	·	·	i	i	TRPC4 spec 2=i;TRPC4 spec=i;HEK293 MPD ctr 2-1=i;HEK293 MPD ctr-1=i
CCOC(=O)c1nnc(-c2ccccc2)nc1NCc1ccccc1	i	i	i	i	2.2	i	·	·	·	·	·	·
N=c1sccn1CC(=O)Nc1ccccc1Oc1ccccc1	i	-6*	i	i	-3.2	-5.07*	i	i	i	75.5%*	i	i
CC[n+]1c(/C=C/N(C)c2ccccc2)oc2ccc(F)cc21	i	i	i	i	-35.2	i	·	·	·	·	·	·
COc1cc(-c2nc3ccccn3c2/N=C/c2cc(OC)c(O)cc2Cl)ccc1O	i	i	i	i	11.6	-5.83*	i	i	-10.5%*	33.5%*	i	i
Cc1ncc(C[n+]2csc(CCOC(=O)CC34CC5CC(CC(C5)C3)C4)c2C)c(N)n1	i	i	i	i	-0.8	i	·	·	·	·	·	·
COc1ccc(Nc2nc(N3CCCCC3)c3ccccc3n2)cc1	i	i	i	i	-0.6	-7.49*	·	·	·	·	i	i	TRPC4 spec 2=i;TRPC4 spec=i;HEK293 MPD ctr 2-1=i;HEK293 MPD ctr-1=i
Cc1ccnc(SCC(=O)N2CCN(C(c3ccccc3)c3ccccc3)CC2)n1	i	i	18.4*	i	1.6	-11.4*	117.5%*	i	20.0%*	i	61.5%*	141.5%*
COc1ccc(N2C(=O)CSC2c2ccc3c(c2)OCO3)cc1 (stereo unspecified)	i	i	i	i	-1.6	-7.54*	·	·	·	·	i	i	TRPC4 spec 2=i;TRPC4 spec=i;HEK293 MPD ctr 2-1=i;HEK293 MPD ctr-1=i
CCOC(=O)c1sc(=S)n(-c2ccccc2Cl)c1SC	i	i	i	i	0.4	-7.74*	·	·	·	·	i	i	TRPC4 spec 2=i;TRPC4 spec=i;HEK293 MPD ctr 2-1=i;HEK293 MPD ctr-1=i

Compound activity from PubChem BioAssay.
